Source: PubChem (SRMLSC)
H69AR inhibit = growth inhibitors of human H69AR lung tumor cells | H69AR lung tumor viability, ATP luminescence, 72 h; active compounds read low | viability, % at 10 µM | 6% of 85,000 active;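 active means viability at or below 40%; inactive means viability above 40%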;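 further: multidrug resistant small cell line overexpressing MRP-1 efflux transporter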
HUVEC prolif 384 = blocks proliferation of human endothelial cells. HUVEC proliferation, CellTiter-Glo luminescence, 72 h; active compounds read low. viability, % at 10 µM (by protocol). AID 648. 1.1% of 86,000 active;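 active means viability at or below 30%; inactive means viability above 30%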
bCat KO growth = beta-catenin-lacking colon tumor cell growth suppression. HCT116 beta-catenin knockout viability, CellTiter-Glo, 60 h; active compounds read low. viability, % at 10 µM. 1.5% of 140,000 active. AID 818;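 active means viability at or under a set limit, the compound median less 4 SD, cut at about 6% in these data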
Fibroblast inh = blocks proliferation of human lung fibroblasts | 1.1% of 85,000 active | viability, % at 10 µM | LL 47 human lung fibroblast viability, ATP luminescence; active compounds read low;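 active means viability at or below 50% in the single dose screen; inactive means viability above 50%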;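 further: compound exposure lasted 72 h before the ATP readout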
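Signal: luminescent ATP detection, CellTiter-Glo; assay system: LL 47 human lung fibroblasts; input: 1,150 cells/well; incubation: overnight cell rest, 72 h compound treatment at 37 °C; measure: % viability versus median cells-only luminescence; medium: IMEM growth medium with 15% fetal bovine serum; dosing: compound addition at 0.1% DMSO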
HCT116 PTEN-null = PTEN-deleted cell growth suppression; viability, % at 10 µM; 1.2% of 140,000 active; HCT116 PTEN-null viability, CellTiter-Glo, 60 h; active compounds read low; AID 827;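 active means viability at or below a set limit, 4 SD under the median of all tested compounds, cut at about 3.7% in these data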;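 further: PTEN knockout HCT116 line with beta catenin targeted HCT116 as companion control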
Hits are given with their value; . = inactive; / = no result given. The full list was thinned out, with hits kept by preference.

SMILES	H69AR inhibit	HUVEC prolif 384	bCat KO growth	Fibroblast inh	HCT116 PTEN-null
Cc1nn(Cc2cccc(C(=O)NC34CC5CC(CC(C5)C3)C4)c2)c(C)c1Br	.	29	.	.	.
CC(/C=C/C=C/c1ccccc1)=N/NC(=O)CNc1ccccc1C	/	/	.	/	.
c1ccc(-c2nc(N3CCN(c4ccccc4)CC3)nc(-n3ccnc3)n2)cc1	.	.	.	.	.
O=C(C#Cc1cccc([N+](=O)[O-])c1)c1ccccc1	2.6	.	.	48	3.7
COc1ccc(C(=O)OCCN2CCOCC2)cc1OC	.	.	.	.	.
Oc1ccccc1-c1cc(-c2ccco2)[nH]n1	.	.	.	.	.
NC(=O)COC(=O)CN1C(=O)C2CCCCC2C1=O (stereo unspecified)	/	/	.	/	.
O=C(CC1(O)C(=O)N(Cc2ccccc2)c2ccccc21)c1ccc2c(c1)OCO2 (stereo unspecified)	.	.	.	.	.
O=C(OCC(=O)N1CCCc2ccccc21)c1cccc(S(=O)(=O)N2CCc3ccccc32)c1	/	/	.	/	.
N#C/C(=C\c1ccc(N2CCOCC2)o1)c1nc2ccccc2[nH]1	20	.	.	.	.
COc1ccc(Cn2c(-c3ccc(C)cc3)c[n+]3ccccc23)cc1	/	/	.	/	.
Cc1cc(NCCCN2CCOCC2)n2nc(C)c(-c3ccc(F)cc3)c2n1	15	.	.	.	.
Cc1ccc(-n2c(SCC(=O)NCc3ccco3)nc3sc(C)c(C)c3c2=O)cc1	36	.	.	.	.
COc1ccc(-c2nn(-c3ccccc3)cc2/C=N/N=C(N)N)cc1OC	/	/	1.6	/	1.2
Cc1cc(C)n(CC(O)Cn2c3ccccc3c3ccccc32)c(=O)n1 (stereo unspecified)	.	.	.	.	.
CCOC(=O)c1c(C)oc2c1c(C(c1cccnc1)N1CCOCC1)c(O)c1ccccc12 (stereo unspecified)	/	/	.	/	.
O=[N+]([O-])/C=C/c1cn(Cc2ccccc2)c2ccccc12	/	/	1.6	/	1.1
CCCOP(=O)(OCCC)c1c([N+](=O)[O-])cc(C(F)(F)F)cc1[N+](=O)[O-]	39	12	.	19	.
O=C(Nc1cc(S(=O)(=O)Nc2ccc(Cl)cc2)ccc1N1CCCCC1)c1ccc(F)cc1Cl	/	/	.	/	.
CN(C)c1ccc(CNc2ccc3c(c2)ncn3C)cc1	5.2	.	.	.	.
CCC1Oc2nc(SC)nnc2-c2ccccc2N1C(=O)c1ccccc1 (stereo unspecified)	25	.	.	.	.
N#CC1=C(N)SC(N)=C(C#N)C1Cc1ccccc1	17	.	.	.	.
CN(C)c1ccc(NC(=O)Nc2ccc3snnc3c2)cc1	.	.	.	.	.
O=C(NCc1cccnc1)C(=O)NCC1OCCN1S(=O)(=O)c1ccc(F)cc1 (stereo unspecified)	/	/	.	/	.
Cc1cc(NC(=O)CN2CCC(n3nnc4cc(C(F)(F)F)ccc43)CC2)no1	.	.	.	.	.
SMILES	H69AR inhibit	HUVEC prolif 384	bCat KO growth	Fibroblast inh	HCT116 PTEN-null
Cc1ccc(/C=C/C(=O)OCC(=O)Nc2cccc(S(=O)(=O)N(C)C)c2)o1	/	/	.	/	.
O=C(NC1CCCCC1)C(c1cccnc1)N(C(=O)CCl)c1ccc(F)cc1 (stereo unspecified)	/	/	4.2	/	3.0
COc1ccc(/C=C/C(=O)NC(=S)NNC(=O)c2ccco2)cc1	31.5	.	.	.	.
CCOC(=O)c1ccc(NC(=O)CN2C(=O)C(C)SC(C)C2=O)cc1 (stereo unspecified)	/	/	.	/	.
O=C(Nc1ccc(N2CCOCC2)cc1)Nc1ccc2nc(-c3ccco3)c(-c3ccco3)nc2c1	9.5	22	.	.	.
Cc1cc(C)c(C(=O)CSc2nnc(-c3ccccc3Br)o2)cc1C	.	.	.	.	.
O=C(OCCN1C(=O)c2cccc3c(N4CCOCC4)ccc(c23)C1=O)c1ccccc1Cl	/	/	5.3	/	.
CCN(CC)c1nc2ccccc2c(N)c1-c1ccccc1	38.8	.	.	.	.
Cc1cccc(-n2ncc3c(NCc4cccs4)ncnc32)c1	.	.	.	.	.
CCOc1ccccc1NC(=O)Cn1nnc(C(=O)Nc2ccc(C)cc2)c1N	.	.	.	.	.
CC[C@H]1OC(=O)C[C@@H](O)[C@H](C)[C@@H](O[C@@H]2O[C@H](C)C[C@H](N(C)C)[C@H]2O)[C@@H](CC=O)C[C@@H](C)C(=O)C=C[C@]2(C)O[C@H]2[C@@H]1C	25	.	/	38	/
CN(C)c1ccc(-c2nn3c(-c4ccccc4Cl)nnc3s2)cc1	30	.	.	.	.
c1ccc(OCc2nc3c4c(ncn3n2)-c2ccccc2CC42CCCC2)cc1	/	/	.	/	.
N#C/C(=C\c1cn(CCOc2ccccc2)c2ccccc12)C(=O)NCc1cccs1	/	/	.	/	.
Cc1coc2c(C)c3oc(=O)c4c(c3cc12)CCCC4	21.3	.	/	.	/
CC1CC(N(C(=O)c2ccco2)c2ccccc2)c2ccccc2N1 (stereo unspecified)	15	.	.	.	.
CC1CN(S(=O)(=O)c2cccc(C(=O)OCC(=O)c3cccs3)c2)CC(C)O1 (stereo unspecified)	.	.	.	.	.
CCOC(=O)N1CCN(C(=O)C(=O)NNC(=O)COc2ccc(Cl)cc2)CC1	/	/	.	/	.
Cc1cc(NCCCN2CCOCC2)n2nc(C)c(-c3ccccc3)c2n1	22	.	.	.	.
CCCCn1c(/N=C/c2c[nH]c3ccccc23)nc2ccccc21	1.9	.	.	.	.
Cc1nc(Cl)c(C(=O)NC(C)(C)C)c(C)c1Cl	/	/	.	/	.
N#Cc1ccccc1NC(=O)CSc1nnc(-c2ccccc2O)n1-c1ccccc1	32.9	.	.	.	.
CC(C)n1c(SCC(=O)N2c3ccccc3CCc3ccccc32)nc2c1c(=O)n(C)c(=O)n2C	20	.	/	.	/
Cc1nc(NC(=O)c2ccccc2)sc1-c1csc(Nc2ccc(Cl)cc2)n1	/	/	.	/	.
CCc1nnc(N2C(=O)c3ccc(Oc4ccc([N+](=O)[O-])cc4)cc3C2=O)s1	/	/	.	/	.
SMILES	H69AR inhibit	HUVEC prolif 384	bCat KO growth	Fibroblast inh	HCT116 PTEN-null
COc1ccccc1/C=C/C1(C(=O)NC2CCCC2)CC(=O)N1c1ccc(F)cc1 (stereo unspecified)	0.5	.	.	1.9	.
COC(=O)c1sc(NC(=O)c2cnccn2)c(C(=O)OC)c1C	40	.	/	.	/
Brc1ccc(-c2csc(NNC3=NCCCCC3)n2)cc1	.	.	.	48	.
CCc1nc2c(cnn2-c2ccc(Cl)cc2)c(=O)n1-c1ccc2c(c1)OCCO2	.	.	3.3	.	.
O=C1/C(=C/c2cccc([N+](=O)[O-])c2)CCc2ccccc21	/	/	3.2	/	2.0
O=S(=O)(c1ccc2c(c1)C(=NO)c1cc(S(=O)(=O)N3CCCCC3)ccc1-2)N1CCCCC1	0.4	1.6	0.9	1.6	1.6
CCN(CC)CCn1c2ccccc2c2cnc(N)c(C#N)c21	29	.	4.3	22	.
COc1ccc(C(=O)C(CN2CCOCC2)c2ccccc2)cc1F (stereo unspecified)	1.9	.	1.6	14.8	1.3
CCN(CC)S(=O)(=O)c1ccc(N2CCOCC2)c(NC(=O)C23CC4CC(CC(Cl)(C4)C2)C3)c1	/	/	.	/	.
O=C(/C=C/c1ccc(Br)cc1)c1ccc(NC(=O)c2ccco2)cc1	/	/	1.8	/	2.1
